Measurements reported in article PMC3947039 (ACS chemical biology, 2013).

How the values were obtained:
db/db mice [1] = assay: Excisional diabetic wound-healing model, topical treatment; assay type: in vivo, mouse
In short: (§1)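 Test compound dissolved in saline at 5.0 mg mL−1 as the dosing solution; saline vehicle; both filter-sterilised. Applied topically to excisional wounds in db/db or wild-type mice. Wound healing scored on days 1, 3, 7, 10 and 14, with n = 35, 28, 21, 14 and 7 mice on those days. Results given as mean ± SD, with treated versus vehicle compared statistically.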

wild-type mice [2] = assay: Excisional wound-healing model in wild-type mice, topical treatment; assay type: in vivo, mouse
In short: as §1

db/db mice [3] = assay: H&E staining of wounds, re-epithelialization, db/db mice; assay type: in vivo, mouse; conditions: topical, day 14
In short: (§2)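 Wounds were treated topically with the test compound in saline, or with saline vehicle alone. Wounds were imaged at a common scale. Day-14 wound tissue was H&E stained, and the re-epithelialized region was traced on the sections.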

wild-type mice [4] = assay: H&E staining of wounds, re-epithelialization, wild-type mice; assay type: in vivo, mouse; conditions: topical, day 14
In short: as §2

MMP-9 = MMP-9 (Mus musculus, UniProt P41245); assay: In-situ zymography with DQ-gel in diabetic wound tissues; assay type: in vivo; conditions: db/db mice, versus vehicle
Sequence of MMP-9 (P41245 108-730): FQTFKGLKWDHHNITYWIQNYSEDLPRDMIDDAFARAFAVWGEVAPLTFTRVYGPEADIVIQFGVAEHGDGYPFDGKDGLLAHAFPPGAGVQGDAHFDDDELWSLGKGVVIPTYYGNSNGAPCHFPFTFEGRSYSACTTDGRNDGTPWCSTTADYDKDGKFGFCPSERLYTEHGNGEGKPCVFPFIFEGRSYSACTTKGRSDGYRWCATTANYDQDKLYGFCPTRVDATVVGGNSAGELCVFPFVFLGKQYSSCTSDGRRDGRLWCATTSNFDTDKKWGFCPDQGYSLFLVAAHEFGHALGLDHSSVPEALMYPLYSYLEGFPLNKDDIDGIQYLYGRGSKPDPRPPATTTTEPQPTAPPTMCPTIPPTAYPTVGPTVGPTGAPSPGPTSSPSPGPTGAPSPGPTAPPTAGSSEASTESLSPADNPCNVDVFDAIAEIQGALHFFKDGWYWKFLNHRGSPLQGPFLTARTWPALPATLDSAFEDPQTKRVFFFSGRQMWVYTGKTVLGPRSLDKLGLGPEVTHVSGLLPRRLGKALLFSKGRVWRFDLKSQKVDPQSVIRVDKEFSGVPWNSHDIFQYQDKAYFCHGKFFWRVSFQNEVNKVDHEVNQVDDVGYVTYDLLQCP
In short: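 db/db wounds were treated topically with the test compound or vehicle. Wound sections were incubated with the fluorogenic MMP gelatin substrate DQ-gel to localise MMP activity in situ. Nuclei were counterstained with DAPI, and the green fluorescence was imaged merged with the DAPI signal.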

[5] = test system: apoptotic cells in wounds of diabetic mice; assay: TUNEL apoptosis detection in diabetic wound tissues; assay type: in vivo, mouse; conditions: versus vehicle
MMP-1 = conditions: at 250 μM; cited from earlier work
MMP-7 = conditions: at 250 μM; cited from earlier work
MMP-19 = conditions: at 30 μM; cited from earlier work
ADAM9 = conditions: at 20 μM; cited from earlier work
ADAM10 = conditions: at 20 μM; cited from earlier work
ADAM17 = conditions: read-out: Ki ADAM17; competitive; cited from earlier work
[6] = test system: non-diabetic wounds in rats; conditions: cited from earlier work
[7] = test system: non-diabetic wounds in pigs; conditions: cited from earlier work
[8] = test system: non-diabetic wounds in humans; conditions: cited from earlier work

Nc1ccc(Oc2ccc(S(=O)(=O)CC3CS3)cc2)cc1 (stereo not shown) [ND-322]
wound healing as a percentage of the initial wound area (db/db mice [1]; day 10, mean ± SD): 70 ± 16% | wound healing as a percentage of the initial wound area (db/db mice [1]; day 14, mean ± SD): 92 ± 4% | wound healing, difference versus vehicle-treated (db/db mice [1]; days 1, 3 and 7, p > 0.2): not statistically significant | wound healing as a percentage of the initial wound area (wild-type mice [2]; day 7, mean ± SD): 62 ± 19% | wound healing as a percentage of the initial wound area (wild-type mice [2]; day 10, mean ± SD): 82 ± 11% | wound healing as a percentage of the initial wound area (wild-type mice [2]; day 14, mean ± SD): 96 ± 4% | re-epithelialization (H&E staining) (db/db mice [3]): complete re-epithelialization | re-epithelialization (H&E staining) (wild-type mice [4]): complete re-epithelialization | gelatinase activity (due to MMP-9) in wound tissues (MMP-9): significantly decreased | apoptosis in wound tissues (TUNEL) [5]: significantly decreased | inhibition of MMP-1 (MMP-1): 10% | inhibition of MMP-7 (MMP-7): 16% | inhibition of MMP-19 (MMP-19): 9% | inhibition of ADAM9 (ADAM9): 30% | inhibition of ADAM10 (ADAM10): 21% | Ki (ADAM17): 15.7 ± 2 µM

CNC(=O)[C@H](Cc1c[nH]c2ccccc12)NC(=O)[C@@H](CC(=O)NO)CC(C)C [ilomastat]
epithelialization [6]: diminished epithelialization | wound closure [6]: delayed wound closure | epithelialization [7]: diminished epithelialization | wound closure [7]: delayed wound closure | epithelialization [8]: diminished epithelialization | wound closure [8]: delayed wound closure
